From ChEMBL document CHEMBL1782043, “Synthesis and antileishmanial activity of novel 5-(5-nitrofuran-2-y1)-1,3,4-thiadiazoles with piperazinyl-linked benzamidine substituents” (Eur J Med Chem, 2011) come the findings set out here.

Calls of active or inactive are those of the source. The calls are words filed in the database; no cut-off is given here.

For series [1], the system named is Leishmania major. The experiment in a line: Antileishmanial activity against promastigotes form of Leishmania major MRHO/IR/75/ER after 24 hrs by MTT assay. The series is classed as functional, organism-based. In outline:
(§1)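 Log-phase promastigotes (2 × 10⁶/mL) were used, from a strain passaged in BALB/c mice. They were incubated with serial drug dilutions in phenol red-free RPMI 1640 with 10% FBS, 2 mM glutamine and antibiotics, pH ~7.2, at 25 °C for 24, 48 or 72 h. MTT (0.5 mg/mL) was then added for 4 h at 37 °C. Cells were pelleted and dissolved in DMSO, with absorbance read at 492 nm. Controls received medium plus DMSO. At least two independent experiments were run in triplicate. IC50 came from linear regression, as mean ± SD.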
In general terms: Tetrazolium assays rely on reduction of a dye to a coloured formazan, in cell work by metabolically active cells.

The test system of series [2] is Leishmania major. The experiment in a line: Antileishmanial activity against promastigotes form of Leishmania major MRHO/IR/75/ER after 48 hrs by MTT assay. Format: functional, organism-based. Summed up: as §1
For series [3], the system named is Leishmania major. The experiment in a line: Antileishmanial activity against promastigotes form of Leishmania major MRHO/IR/75/ER after 72 hrs by MTT assay. The series is classed as functional, organism-based. In outline: as §1
A short description of series [4]: Cytotoxicity against mouse peritoneal macrophages after 24 hrs by MTT assay. Format: cell-based, Peritoneal macrophage cell. Summed up:
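Peritoneal macrophages were seeded at 2 × 10⁵ cells/well and allowed to adhere. Medium was then replaced with a range of compound concentrations for 24 h at 37 °C in humidified 5% CO₂. Viability was read by MTT colorimetry. Two independent experiments were run in triplicate, and CC50 was obtained by linear regression.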

A short description of series [5]: Selectivity index, ratio of CC50 for mouse peritoneal macrophages to IC50 for promastigotes form of Leishmania major MRHO/IR/75/ER after 24 hrs by MTT assay. The series is classed as functional.
The test system of series [6] is Leishmania major. The experiment in a line: Antileishmanial activity against amastigotes form of Leishmania major MRHO/IR/75/ER infected in mouse peritoneal macrophage assessed as decrease in number of amastigotes per macrophage after 24 hrs. Format: functional, organism-based. Summed up:
(§2)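 Mouse peritoneal macrophages (1 × 10⁶/well) were grown on glass coverslips in RPMI 1640 with 10% heat-inactivated FBS, 2 mM glutamine, penicillin and streptomycin. Non-adherent cells were washed off after 1 h. Stationary-phase promastigotes (2 × 10⁶/well, 3 per macrophage) were added for 2 h at 37 °C under CO₂. Free parasites were washed away, then drug medium was added for 24 h. Cells were methanol-fixed and Giemsa-stained, with 100 cells counted per well. Infectivity index = % infected macrophages × mean parasites per infected cell. Two experiment sets were run.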

Series [7] concerns Leishmania major. The experiment in a line: Antileishmanial activity against amastigotes form of Leishmania major MRHO/IR/75/ER infected in mouse peritoneal macrophage assessed as decrease in macrophage infectivity after 24 hrs. The series is classed as functional, organism-based. Summed up:
as §2

Series [8] concerns Leishmania major. The experiment in a line: Antileishmanial activity against amastigotes form of Leishmania major MRHO/IR/75/ER infected in mouse peritoneal macrophage assessed as decrease in infectivity index after 24 hrs. The series is classed as functional, organism-based. In outline:
as §2

By IC50 is commonly meant the concentration that inhibits the measured activity by half. Broadly, the CC50 is the concentration giving 50% cytotoxicity. In the case of `CCC(C)NC(=N)c1ccc(N2CCN(c3nnc(-c4ccc([N+](=O)[O-])o4)s3)CC2)cc1.Cl` (centres undefined), the IC50 in the series with Leishmania major [1] worked out at 33 µM; in the series on Leishmania major [2] it was 18 µM; with Leishmania major [3], 13 µM. This compound also yielded a 50% cytotoxic concentration (CC50) at 24 h in series [4] of 770 µM. For the same compound, in series [5], the “Ratio CC50/IC50” value is reported as 23.33. In addition, the outcome in the series with Leishmania major [6], with Leishmania major [7] and in the series on Leishmania major [8] was Active.

As to `CCNC(=N)c1ccc(N2CCN(c3nnc(-c4ccc([N+](=O)[O-])o4)s3)CC2)cc1.Cl`, the IC50 with Leishmania major [1] is 33 µM; in the series on Leishmania major [2], 26 µM; in the series on Leishmania major [3], 16 µM. The compound further had a 50% cytotoxic concentration (CC50) at 24 h in series [4] of 337 µM. In series [5], the “Ratio CC50/IC50” value was determined as 10.21. Besides, the outcome in the series on Leishmania major [6], with Leishmania major [7] and in the series with Leishmania major [8] was Active.

`CNC(=N)c1ccc(N2CCN(c3nnc(-c4ccc([N+](=O)[O-])o4)s3)CC2)cc1.Cl`: the half-inhibitory concentration (IC50) was 23 µM in the series with Leishmania major [1], 22 µM with Leishmania major [2] and 21 µM in the series with Leishmania major [3]. The compound also yielded a CC50 at 24 h in series [4] of 223 µM. In series [5], the “Ratio CC50/IC50” value is 9.69. Further, the outcome in the series on Leishmania major [6], in the series with Leishmania major [7] and in the series with Leishmania major [8] was Active.

Turning to `COc1ccc(CNC(=N)c2ccc(N3CCN(c4nnc(-c5ccc([N+](=O)[O-])o5)s4)CC3)cc2)cc1.Cl`, the half-inhibitory concentration (IC50) came to 80 µM with Leishmania major [1], 76 µM in the series with Leishmania major [2] and 2 µM in the series with Leishmania major [3]. In series [4], this compound yielded a CC50 at 24 h of 69 µM. Moreover, the “Ratio CC50/IC50” value in series [5] was determined as 0.86. The outcome in the series on Leishmania major [6], with Leishmania major [7] and in the series with Leishmania major [8] was Active.

`Cl.N=C(c1ccc(N2CCN(c3nnc(-c4ccc([N+](=O)[O-])o4)s3)CC2)cc1)N1CCOCC1`: the IC50 in the series with Leishmania major [1] was determined as 93 µM; with Leishmania major [2], 88 µM; with Leishmania major [3] it was 4 µM. Moreover, in series [4], the midpoint of cytotoxicity, the CC50 at 24 h, lay at 55 µM. Also, in series [5], the “Ratio CC50/IC50” value is 0.59.

With `O=[N+]([O-])c1ccc(-c2nnc(N3CCN(c4ccc(C5=NCCN5)cc4)CC3)s2)o1`, the IC50 with Leishmania major [1] was > 200 µM.

For the compound `Cl.N=C(NCC1CCCO1)c1ccc(N2CCN(c3nnc(-c4ccc([N+](=O)[O-])o4)s3)CC2)cc1` (centres undefined), the values for the half-maximal inhibitory concentration (IC50) in the series on Leishmania major [1], in the series with Leishmania major [2] and with Leishmania major [3] were 95 µM, 88 µM and 5 µM, respectively. For the same compound, the CC50 at 24 h in series [4] is 921 µM. Further, the “Ratio CC50/IC50” value in series [5] came out at 9.69.

`CCCCNC(=N)c1ccc(N2CCN(c3nnc(-c4ccc([N+](=O)[O-])o4)s3)CC2)cc1.Cl`: the figures for the IC50 with Leishmania major [1], in the series on Leishmania major [2] and in the series on Leishmania major [3] were 11 µM, 4 µM and 0.2 µM, respectively. This compound also gave a CC50 at 24 h in series [4] of 123 µM. The “Ratio CC50/IC50” value in series [5] turned out to be 11.18.

On to `Cl.N=C(NCc1ccccc1)c1ccc(N2CCN(c3nnc(-c4ccc([N+](=O)[O-])o4)s3)CC2)cc1`, for which the IC50 in the series on Leishmania major [1] came to 9 µM; with Leishmania major [2] it was 1.9 µM; in the series with Leishmania major [3], 0.4 µM. Also, in series [4], it took 546 µM to reach half-maximal cytotoxicity (CC50 at 24 h). Besides, the “Ratio CC50/IC50” value in series [5] turned out to be 60.77. In addition, the result in the series with Leishmania major [6], in the series on Leishmania major [7] and in the series on Leishmania major [8] was Active.

Turning to `N#Cc1ccc(N2CCN(c3nnc(-c4ccc([N+](=O)[O-])o4)s3)CC2)cc1`, the IC50 in the series with Leishmania major [1] came out at 104 µM; in the series on Leishmania major [2], 86 µM; in the series with Leishmania major [3], 32 µM. The half-maximal cytotoxic concentration (CC50) at 24 h in series [4] was 159 µM. Also, the “Ratio CC50/IC50” value in series [5] is 1.53. Also, the result in the series with Leishmania major [6], in the series on Leishmania major [7] and in the series with Leishmania major [8] was Active.

Turning to `CCOC(=N)c1ccc(N2CCN(c3nnc(-c4ccc([N+](=O)[O-])o4)s3)CC2)cc1`, the half-maximal inhibitory concentration (IC50) in the series on Leishmania major [1] worked out at 48 µM; in the series with Leishmania major [2] it was 46 µM; in the series with Leishmania major [3], 26 µM. The result in the series on Leishmania major [6], with Leishmania major [7] and with Leishmania major [8] was Active.

Turning to `CCCNC(=N)c1ccc(N2CCN(c3nnc(-c4ccc([N+](=O)[O-])o4)s3)CC2)cc1.Cl`, the IC50 came to 10 µM in the series with Leishmania major [1], 5 µM in the series with Leishmania major [2] and 0.08 µM in the series with Leishmania major [3]. Also, in series [4], it took 785 µM to reach half-maximal cytotoxicity (CC50 at 24 h). Further, the “Ratio CC50/IC50” value in series [5] stood at 78.5. Besides, the result in the series with Leishmania major [6], with Leishmania major [7] and in the series on Leishmania major [8] was Active.

Consider `Cl.N=C(N)c1ccc(N2CCN(c3nnc(-c4ccc([N+](=O)[O-])o4)s3)CC2)cc1`, for which the results for the IC50 with Leishmania major [1], with Leishmania major [2] and with Leishmania major [3] were 111 µM, 111 µM and 26 µM, respectively. The compound further showed a CC50 at 24 h in series [4] of 342 µM. Also, the “Ratio CC50/IC50” value in series [5] was 3.08.

With `O=[N+]([O-])c1ccc(-c2nnc(N3CCN(c4ccc(C5=NCCCN5)cc4)CC3)s2)o1`, in the series with Leishmania major [1], the IC50 is > 200 µM.
